Assay results published in ChEMBL document CHEMBL1142740, “Pyrroloquinolone PDE5 inhibitors with improved pharmaceutical profiles for clinical studies on erectile dysfunction” (J Med Chem, 2005).

Columns and labels:
[1] = tested on: RFL-6; assay: Ratio of inhibitory constant against phosphodiesterase 4 and phosphodiesterase 5 in rat fetal lung fibroblast (RFL-6) cells; format: cell-based
[2] = tested on: RFL-6; assay: Ratio of inhibitory constant against phosphodiesterase 1 and phosphodiesterase 5 in rat fetal lung fibroblast (RFL-6) cells; format: cell-based
[3] = tested on: RFL-6; assay: Ratio of inhibitory constant against rod phosphodiesterase 6 and phosphodiesterase 5 in rat fetal lung fibroblast (RFL-6) cells; format: cell-based
[4] = tested on: RFL-6; assay: Ratio of inhibitory constant against phosphodiesterase 3 and phosphodiesterase 5 in rat fetal lung fibroblast (RFL-6) cells; format: cell-based
[5] = tested on: RFL-6; assay: Ratio of inhibitory constant against phosphodiesterase 2 and phosphodiesterase 5 in rat fetal lung fibroblast (RFL-6) cells; format: cell-based
[6] = tested on: RFL-6; assay: Ratio of inhibitory constant against cone phosphodiesterase 6 and phosphodiesterase 5 in rat fetal lung fibroblast (RFL-6) cells; format: cell-based
[7] = biological target: T1, cGMP-specific 3',5'-cyclic phosphodiesterase (Rattus norvegicus, UniProt O54735); assay: Inhibitory concentration against phosphodiesterase 5 in rat fetal lung fibroblast (RFL-6) cells; format: cell-based
[8] = tested on: Canis familiaris; assay: Effect on intracavernosal pressure after i.v. administration in electrically stimulated dogs; format: functional; settings: Canis lupus familiaris, iv
[9] = biological target: T1, cGMP-specific 3',5'-cyclic phosphodiesterase; assay: Inhibition of phosphodiesterase 5 in rat fetal lung fibroblast (RFL-6) cells; format: cell-based
[10] = biological target: cGMP-specific 3',5'-cyclic phosphodiesterase (Rattus norvegicus) (UniProt O54735); settings: RFL-6
[11] = (§1) Oral bioavailability in rat; format: ADME, organism-based; settings: in vivo
Procedure, shortened: (§2)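 Male Sprague-Dawley rats, male beagle dogs and male rhesus monkeys, three per group. The oral arm received 30 mg/kg in 0.5% methylcellulose; the iv arm received 3.0 mg/kg in 20% HPBCD. Blood was drawn at 0, 0.5, 1, 2, 4, 6 and 24 h, and plasma drug was quantified by LC/MS. Bioavailability is reported as value and standard deviation.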

[12] = Oral bioavailability in monkey was determined; format: ADME, organism-based; settings: cercopithecidae, in vivo; procedure, shortened: as §2
[13] = Oral bioavailability in dog; format: ADME, organism-based, Canis lupus familiaris; settings: in vivo; procedure, shortened: as §2
[14] = tested on: RFL-6; assay: Ratio of binding affinity towards phosphodiesterase 4 and phosphodiesterase 5 in rat fetal lung fibroblast (RFL-6) cells; format: cell-based
[15] = as §1; format: ADME, organism-based; settings: in vivo; procedure, shortened: as §2; remark: listed apart in the source
[16] = biological target: cGMP-specific 3',5'-cyclic phosphodiesterase (Rattus norvegicus) (UniProt O54735); assay: pKa value for phosphodiesterase 5 in rat fetal lung fibroblast (RFL-6) cells; format: functional, cell-based

Structure (SMILES)	IC50 [7]	Ki [9]	Pka [10]	bioavailability [11]	bioavailability [12]	bioavailability [13]	bioavailability [15]	pKa [16]	pka [16]	Selectivity [1]	Selectivity [2]	Selectivity [3]	Selectivity [4]	Selectivity [5]	Selectivity [6]	ED50 [8]	Selectivity [14]
Oc1c2c(nc3ccccc13)C(c1ccc3c(c1)OCO3)N(c1ccc(-n3ccnc3)cc1)C2 (stereo unspecified)	1.75 nM	–	–	–	–	–	–	–	–	> 2500	> 15000	20.1	> 10300	> 4870	13.2	–	–
Oc1c2c(nc3ccccc13)[C@@H](c1ccc3c(c1)CCO3)N(c1ccccn1)C2	–	0.12 nM	–	–	40%	69%	–	–	–	> 2500	> 15000	173	> 15000	> 15000	106	9.85 µg/kg	–
Cn1cncc1-c1ccc(N2Cc3c(nc4ccccc4c3O)C2c2ccc3c(c2)CCO3)nc1 (stereo unspecified)	–	0.33 nM	–	–	–	–	–	–	–	–	> 15000	2.6	> 15000	> 15000	10.3	–	> 2500
CN1CC(=O)N2[C@H](c3ccc4c(c3)OCO4)c3[nH]c4ccccc4c3C[C@@H]2C1=O	–	5 nM	–	–	–	–	–	–	–	> 2000	> 2000	–	> 2000	> 2000	1000	–	–
CCCc1nn(C)c2c(=O)[nH]c(-c3cc(S(=O)(=O)N4CCN(C)CC4)ccc3OCC)nc12	–	–	–	–	–	–	–	–	–	–	–	–	–	–	–	5.1 µg/kg	–
O=c1c2c([nH]c3ccccc13)C(c1ccc3c(c1)CCO3)N(c1ccccn1)C2 (stereo unspecified)	–	0.65 nM	–	38%	–	–	38%	–	–	–	–	–	–	–	–	–	–
Oc1c2c(nc3ccccc13)C(c1ccc3c(c1)CCO3)N(c1ccc(-c3cncn3Cc3ccccc3)cn1)C2 (stereo unspecified)	–	0.17 nM	–	–	–	–	–	–	–	> 2500	> 15000	57.6	4560	> 15000	68.9	–	–
CCN(CC)CCOc1ccc(-c2cnc(N3Cc4c(nc5ccccc5c4O)C3c3ccc4c(c3)CCO4)nc2)cc1 (stereo unspecified)	–	0.53 nM	–	–	–	–	–	–	–	–	–	–	–	–	–	–	–
Oc1c2c(nc3ccccc13)C(c1ccc3c(c1)CCO3)N(c1ccc(-n3ccnc3)cc1)C2 (stereo unspecified)	–	0.51 nM	–	–	–	–	–	–	–	> 2500	> 15000	499	> 15000	> 15000	1840	–	–
Oc1c2c(nc3ccccc13)C(c1ccc3c(c1)CCO3)N(c1ncccn1)C2 (stereo unspecified)	–	–	–	12%	–	–	–	4.4	–	> 2500	> 15000	755	> 15000	> 15000	310	–	–
Oc1c2c(nc3ccccc13)C(c1ccc3c(c1)CCO3)N(c1ccccn1)C2 (stereo unspecified)	–	–	–	–	–	–	–	–	5	> 2500	> 15000	219	> 15000	> 15000	237	–	–

Second part, led by results:

IC50 [7]	Ki [9]	Pka [10]	bioavailability [11]	bioavailability [12]	bioavailability [13]	bioavailability [15]	pKa [16]	pka [16]	Structure (SMILES)	Selectivity [1]	Selectivity [2]	Selectivity [3]	Selectivity [4]	Selectivity [5]	Selectivity [6]	ED50 [8]	Selectivity [14]
–	0.019 nM	–	–	–	–	–	–	–	Oc1c2c(nc3ccccc13)[C@@H](c1ccc3c(c1)CCO3)N(c1ncc(-c3ccccn3)cn1)C2	> 2500	> 15000	99	> 15000	> 15000	67	8.03 µg/kg	–
–	–	9.24	31.3%	–	–	–	–	–	Oc1c2c(nc3ccccc13)C(c1ccc3c(c1)CCO3)N(c1ncc(-c3ccccn3)cn1)C2 (stereo unspecified)	–	> 15000	–	> 15000	> 15000	–	–	–
–	0.15 nM	–	39%	–	–	–	–	–	Oc1c2c(nc3ccccc13)C(c1ccc3c(c1)CCO3)N(c1ccc(-c3ccccn3)cn1)C2 (stereo unspecified)	> 2500	> 15000	93	> 15000	> 15000	69.2	–	–
–	0.29 nM	–	–	–	–	–	–	–	Oc1c2c(nc3ccccc13)C(c1ccc3c(c1)OCO3)N(c1ncc(-c3cccnc3)cn1)C2 (stereo unspecified)	> 2500	> 15000	9.3	> 15000	> 15000	7.6	–	–
–	0.22 nM	–	–	–	–	–	–	–	Oc1c2c(nc3ccccc13)C(c1ccc3c(c1)CCO3)N(c1ncc(-c3ccncc3)cn1)C2 (stereo unspecified)	> 2500	> 15000	10.5	> 15000	> 15000	12.1	–	–
–	0.24 nM	–	–	–	–	–	–	–	Cc1ncc(-c2cnc(N3Cc4c(nc5ccccc5c4O)C3c3ccc4c(c3)CCO4)nc2)n1Cc1ccccc1 (stereo unspecified)	> 2500	> 15000	366	> 15000	> 15000	359	–	–
–	6.43 nM	–	–	–	–	–	–	–	Oc1c2c(nc3ccccc13)C(c1ccc3c(c1)CCO3)N(c1ccc(-c3ccccn3)nc1)C2 (stereo unspecified)	> 2500	> 15000	–	> 15000	> 15000	–	–	–
–	0.24 nM	–	0%	–	–	–	–	–	Cc1ncc(-c2cnc(N3Cc4c(nc5ccccc5c4O)C3c3ccc4c(c3)CCO4)nc2)n1C (stereo unspecified)	> 2500	> 15000	237	> 15000	> 15000	219	–	–
1.9 nM	–	–	–	–	–	–	–	–	Oc1c2c(nc3ccccc13)C(c1ccc3c(c1)CCO3)N(c1ncc(Br)cn1)C2 (stereo unspecified)	> 2500	> 15000	35.7	> 15000	> 15000	39.2	–	–
–	0.36 nM	–	–	–	–	–	–	–	Oc1c2c(nc3ccccc13)C(c1ccc3c(c1)CCO3)N(c1ncc(-c3cccnc3)cn1)C2 (stereo unspecified)	> 2500	> 15000	127	> 15000	> 15000	66.5	–	–
–	0.52 nM	–	–	–	–	–	–	–	COc1ccc(-c2cnc(N3Cc4c(nc5ccccc5c4O)C3c3ccc4c(c3)CCO4)nc2)cc1 (stereo unspecified)	–	–	–	–	–	–	–	–
–	0.19 nM	–	–	–	–	–	–	–	Oc1c2c(nc3ccccc13)C(c1ccc3occc3c1)N(c1ncc(-c3ccccn3)cn1)C2 (stereo unspecified)	2500	15000	22.6	> 15000	> 15000	22.3	–	–
